Activity calls are given as the source filed them. The calls are words filed in the database; no cut-off is given here.
Tests used:
[1] = system: Cricetinae gen. sp.; experiment: Evaluated for its ability to reduce liver cholesterol esters(LCE) in cholesterol-fed hamsters.; type: functional, Cricetulus griseus
Method in brief: (§1)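 Hamsters were fed a 0.5% cholesterol diet for 7 days with once-daily oral gavage dosing in 0.2 mL corn oil. Controls got the same diet and vehicle without drug. Livers were collected on day 7 and neutral lipids extracted. Cholesteryl ester content was measured by HPLC. Results are given as percent change in hepatic cholesteryl ester versus cholesterol-fed controls, or as ED50 in mg/kg/day.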

[2] = system: Cricetinae gen. sp.; settings: Cricetulus griseus; Liver; 10 mg/kg
[3] = system: Cricetinae gen. sp.; experiment: The compound was evaluated for percent reduction of liver cholesterol esters(LCE) in cholesterol-fed hamsters at 3 mg/kg/day; type: functional, Cricetulus griseus; method in brief: as §1
[4] = system: Cricetinae gen. sp.; experiment: The compound was evaluated for its ability to reduce liver cholesterol esters(LCE) in cholesterol-fed hamsters; NE=no effect at 100 mg/kg; type: functional, organism-based; set-up: dose 100 mg/kg; settings: Cricetulus griseus; method in brief: as §1
[5] = system: Cricetinae gen. sp.; experiment: The compound was evaluated for percent reduction of liver cholesterol esters(LCE) in cholesterol-fed hamsters at 10 mg/Kg/day; type: functional, Cricetulus griseus; method in brief: as §1
[6] = The pharmacokinetics property percent negation of rise in liver cholesterol esters relative to control-fed 0.5% cholesterol for 7 days, At a dose of 3 mg/kg/day; type: ADME, organism-based; settings: in vivo, 168 h; method in brief: as §1
[7] = Percent negation of rise in total serum cholesterol relative to control-fed 0.5% cholesterol for 7 days, At a dose of 0.3 mg/kg/day; percent reduction was not statistically significant; type: ADME, organism-based; settings: in vivo, 168 h
Method in brief: (§2)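 Serum total cholesterol was measured in hamsters given 0.5% dietary cholesterol for 7 days with daily oral gavage dosing (0.2 mL corn oil vehicle). Controls were cholesterol-fed animals receiving vehicle without drug. Results are expressed as percent negation of the diet-induced rise in serum total cholesterol relative to these controls.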

[8] = The pharmacokinetics property percent negation of rise in liver cholesterol esters relative to control-fed 0.5% cholesterol for 7 days, At a dose of 0.3 mg/kg/day; percent reduction was not statistically significant; type: ADME, organism-based; settings: in vivo, 168 h; method in brief: as §1
[9] = Percent negation of rise in total serum cholesterol relative to control-fed 0.5% cholesterol for 7 days, At a dose of 3 mg/kg/day; type: ADME, organism-based; settings: in vivo, 168 h; method in brief: as §2
[10] = Percent negation of rise in total serum cholesterol relative to control-fed 0.5% cholesterol for 7 days, At a dose of 1 mg/kg/day; percent reduction was not statistically significant; type: ADME, organism-based; settings: in vivo, 168 h; method in brief: as §2
[11] = system: Cricetinae gen. sp.; experiment: The compound was evaluated for percent reduction of liver cholesterol esters(LCE) in cholesterol-fed hamsters at 2.5 mg/Kg/day; type: functional, Cricetulus griseus; method in brief: as §1
[12] = The pharmacokinetics property percent negation of rise in liver cholesterol esters relative to control-fed 0.5% cholesterol for 7 days, At a dose of 0.3 mg/kg/day; type: ADME, organism-based; settings: in vivo, 168 h; method in brief: as §1
[13] = Percent negation of rise in total serum cholesterol relative to control-fed 0.5% cholesterol for 7 days, At a dose of 0.3 mg/kg/day; type: ADME, organism-based; settings: in vivo, 168 h; method in brief: as §2
[14] = Percent negation of rise in total serum cholesterol relative to control-fed 0.5% cholesterol for 7 days, at a dose of 0.03 mg/kg/day; type: ADME, organism-based; settings: in vivo, 168 h; method in brief: as §2
[15] = The pharmacokinetics property percent negation of rise in liver cholesterol esters relative to control-fed 0.5% cholesterol for 7 days, At a dose of 1 mg/kg/day; type: ADME, organism-based; settings: in vivo, 168 h; method in brief: as §1
[16] = Percent negation of rise in total serum cholesterol relative to control-fed 0.5% cholesterol for 7 days, At a dose of 1 mg/kg/day; type: ADME, organism-based; settings: in vivo, 168 h; method in brief: as §2
[17] = The pharmacokinetics property percent negation of rise in liver cholesterol esters relative to control-fed 0.5% cholesterol for 7 days, At a dose of 0.03 mg/kg/day; type: ADME, organism-based; settings: in vivo, 168 h; method in brief: as §1
[18] = Percent negation of rise in total serum cholesterol relative to control-fed 0.5% cholesterol for 7 days, At a dose of 0.1 mg/kg/day; type: ADME, organism-based; settings: in vivo, 168 h; method in brief: as §2
[19] = The pharmacokinetics property percent negation of rise in liver cholesterol esters relative to control-fed 0.5% cholesterol for 7 days, At a dose of 0.1 mg/kg/day; type: ADME, organism-based; settings: in vivo, 168 h; method in brief: as §1

## CC1CC[C@@]2(OC1)O[C@H]1C[C@H]3[C@@H]4CC[C@H]5C[C@@H](O[C@@H]6O[C@@H](CO)[C@@H](O[C@@H]7O[C@@H](COC(=O)Nc8ccccc8F)[C@@H](OC(=O)Nc8ccccc8F)[C@H](O)[C@@H]7O)[C@H](O)[C@@H]6O)CC[C@]5(C)[C@H]4CC(=O)[C@]3(C)[C@H]1[C@@H]2C (some centres not stated)
[1]
  ED50: 0.07 mg/kg/day

## COc1ccc(N2C(=O)[C@H](CCC(=O)c3ccccc3)[C@H]2c2ccc(O)cc2)cc1
[1]
  ED50: 3 mg/kg/day

## COc1ccc([C@@H]2[C@@H](CCCc3ccc(F)cc3)C(=O)N2c2ccc(F)cc2)cc1
[1]
  ED50: 0.7 mg/kg/day

## COc1ccc([C@@H]2[C@@H](CC[C@H](O)c3ccccc3)C(=O)N2c2ccc(OC)cc2)cc1
[1]
  ED50: 0.9 mg/kg/day

## CC[C@H](C)C(=O)O[C@H]1C[C@@H](C)C=C2C=C[C@H](C)[C@H](CC[C@@H]3C[C@@H](O)CC(=O)O3)[C@H]21
[2]
  ED50: No effect

## O=C(CC[C@H]1C(=O)N(c2ccc(F)cc2)[C@@H]1c1ccc(OCc2ccccc2)cc1)c1ccc(F)cc1
[3]
  Reduction: -96%

## O=C(CC[C@H]1C(=O)N(c2ccc(F)cc2)[C@@H]1c1ccc(O)cc1)c1ccc(F)cc1
[1]
  ED50: 0.3 mg/kg/day

## Cc1ccc(C)c(OCCCC(C)(C)C(=O)O)c1
[4]
  ED50: inactive

## O=C1[C@H](CCCc2ccccc2)[C@@H](c2ccc(O)cc2)N1c1ccc(O)cc1
[5]
  Reduction: -68%

## COc1ccc([C@@H]2[C@@H](CCC(=O)c3ccccc3)C(=O)N2c2ccc(OC)cc2)cc1
[1]
  ED50: 2 mg/kg/day

## COc1ccc([C@@H]2[C@@H](CCCc3ccccc3)C(=O)N2c2ccc(OC)cc2)cc1 [SCH-48461]
[6]
  Negation: -68%
[7]
  Negation: Not Active
[8]
  Negation: Not Active
[1]
  ED50: 2.2 mg/kg/day
[9]
  Negation: -76%
[10]
  Negation: Not Active

## COc1ccc([C@@H]2[C@@H](CC[C@@H](O)c3ccccc3)C(=O)N2c2ccc(OC)cc2)cc1
[1]
  ED50: 5 mg/kg/day

## COc1ccc(N2C(=O)[C@H](CC[C@H](O)c3ccccc3)[C@H]2c2ccc(O)cc2)cc1
[1]
  ED50: 0.3 mg/kg/day

## O=C1[C@H](CCCc2ccc(F)cc2)[C@@H](c2ccc(O)cc2)N1c1ccc(F)cc1
[1]
  ED50: 2 mg/kg/day

## COc1ccc([C@@H]2[C@@H](CCCc3ccc(O)cc3)C(=O)N2c2ccc(OC)cc2)cc1
[5]
  Reduction: -16%

## CC(=O)Oc1ccc([C@@H]2[C@@H](CC[C@H](OC(C)=O)c3ccc(F)cc3)C(=O)N2c2ccc(F)cc2)cc1
[1]
  ED50: 0.06 mg/kg/day

## COc1ccc(N2C(=O)[C@H](CCCc3ccc(O)cc3)[C@H]2c2ccc(O)cc2)cc1
[5]
  Reduction: -64%

## CCC(CC(CC)c1ccc(C[N+](C)(C)C)cc1)c1ccccc1.[Cl-] (configuration not stated)
[11]
  % reduction: -96

## COc1ccc(N2C(=O)[C@H](CCCc3ccccc3)[C@H]2c2ccc(O)cc2)cc1
[1]
  ED50: 5 mg/kg/day

## O=C1[C@H](CC[C@H](O)c2ccc(F)cc2)[C@@H](c2ccc(OCc3ccccc3)cc2)N1c1ccc(F)cc1
[1]
  ED50: 0.1 mg/kg/day

## COc1ccc(N2C(=O)[C@H](CC[C@@H](O)c3ccccc3)[C@H]2c2ccc(O)cc2)cc1
[1]
  ED50: 3 mg/kg/day

## CC(=O)Oc1ccc([C@@H]2[C@@H](CC[C@@H](OC(C)=O)c3ccc(F)cc3)C(=O)N2c2ccc(F)cc2)cc1
[1]
  ED50: 1.5 mg/kg/day

## O=C1[C@H](CC[C@@H](O)c2ccc(F)cc2)[C@@H](c2ccc(O)cc2)N1c1ccc(F)cc1
[1]
  ED50: 0.8 mg/kg/day

## CC1CC[C@@]2(OC1)O[C@H]1C[C@H]3[C@@H]4CC[C@H]5C[C@@H](O[C@@H]6O[C@@H](CO)[C@@H](O[C@@H]7O[C@@H](COC(=O)Nc8ccccc8F)[C@@H](OC(=O)Nc8ccccc8F)[C@H](O)[C@@H]7O)[C@H](O)[C@@H]6O)CC[C@]5(C)[C@H]4C(=O)C[C@]3(C)[C@H]1[C@@H]2C (some centres not stated)
[1]
  ED50: 0.025 mg/kg/day

## O=C1[C@H](CC[C@H](O)c2ccc(F)cc2)[C@@H](c2ccc(O)cc2)N1c1ccc(F)cc1 [EZETIMIBE]
[6]
  Negation: -100%
[12]
  Negation: -96%
[13]
  Negation: -72%
[14]
  Negation: -23%
[15]
  Negation: -100%
[1]
  ED50: 0.04 mg/kg/day
[16]
  Negation: -100%
[17]
  Negation: -39%
[9]
  Negation: -100%
[18]
  Negation: -37%
[19]
  Negation: -87%

## COc1ccc([C@@H]2[C@@H](CCCc3ccccc3)C(=O)N2c2ccc(O)cc2)cc1
[5]
  Reduction: -78%

## O=C1[C@H](C/C=C/c2ccc(F)cc2)[C@@H](c2ccc(O)cc2)N1c1ccc(F)cc1
[1]
  ED50: 2.5 mg/kg/day
